NPY-Y1 antag: blocks the human neuropeptide Y Y1 receptor | P25929 | HEK293-CNG Y1 cells, membrane potential fluorescence; NPY at EC95, then isoproterenol | inhibition, % at 3.6 µM | actives 1% (n = 200,000) | AID 1040;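 active = inhibition above the campaign mean inhibition of all tested compounds plus 3 SD, cut at about 20% in these data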;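 note: 0% = DMSO wells given NPY plus isoproterenol and 100% = isoproterenol alone without NPY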
Target sequence (P25929 whole entry, looked up): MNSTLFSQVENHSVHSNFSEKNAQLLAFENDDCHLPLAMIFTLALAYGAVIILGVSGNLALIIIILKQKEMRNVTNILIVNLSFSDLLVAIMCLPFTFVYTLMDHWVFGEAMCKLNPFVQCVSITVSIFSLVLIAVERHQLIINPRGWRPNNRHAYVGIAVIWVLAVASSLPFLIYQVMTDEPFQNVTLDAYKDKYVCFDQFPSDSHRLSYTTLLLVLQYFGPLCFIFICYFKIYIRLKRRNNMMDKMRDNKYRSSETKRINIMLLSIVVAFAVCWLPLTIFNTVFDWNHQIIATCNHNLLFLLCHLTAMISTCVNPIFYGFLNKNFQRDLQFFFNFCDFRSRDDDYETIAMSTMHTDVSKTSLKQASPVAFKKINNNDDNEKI
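Assay system: HEK293 Y1/CNG channel cell line; Doses: single compound dose of 3.6 µM, 0.4% DMSO; Timing: dye 3 h, compound 60 min room temperature, stimulation 45 min; Technique: Membrane-potential fluorescent dye readout; Measure: % inhibition of NPY effect.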
INS promoter inh: TRM-6 insulin promoter activity inhibition. TRM-6 cells, insulin promoter-eGFP reporter, imaging; reporter expression induced with tamoxifen. inhibition, % at 2 µM. actives 0.9% (n = 130,000);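 active = inhibition above the mean plus 3 SD, with well images judged a real hit on visual review, cut at about 60% in these data, passing the limit was not always enough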
NPY-Y2 antag: antagonists of human neuropeptide Y receptor Y2 | P49146 | NPY-Y2 expressing cells, antagonist mode | inhibition, % at 2.7 µM | actives 0.99% (n = 140,000) | AID 793; in the data active = inhibition above about 17%;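 note: 0% = vehicle with agonist challenge and 100% = reference antagonist with challenge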
NPY-Y1 PAM-ag: potentiators or agonists of human neuropeptide Y receptor Y1. P25929. NPY-Y1 expressing cells, potentiator/agonist activation. activation, % at 3.6 µM. actives 0.37% (n = 220,000); in the data active = activation above about 33%, passing the limit was not always enough;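 note: cells stimulated with NPY at EC10 then isoproterenol at EC100; 0% = low agonist plus stimulus and 100% = saturating agonist plus stimulus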
NPY-Y2 PAM-ag: potentiators or agonists of human neuropeptide Y receptor Y2; cells expressing NPY-Y2, potentiator/agonist read-out; activation, % at 3.6 µM; actives 0.45% (n = 220,000); in the data active = activation above about 27%;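 note: cells stimulated with NPY near EC25 plus isoproterenol at EC100; 0% = vehicle plus submaximal agonist and 100% = vehicle plus saturating agonist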
RAM inhibit: inhibitors of the yeast RAM network; S. cerevisiae dse1pr::URA3 reporter, 5-FOA growth OD615, 2 d; analog-sensitive cbk1-as2 kinase mutant strain; inhibition, % at 50 µM; actives 1.8% (n = 190,000);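 active = inhibition above a set limit, 3 SD over mean compound inhibition, cut at about 8.4% in these data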;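 note: 0% = DMSO-only wells with no growth and 100% = 10 µM 1-NA-PP1 full growth; inhibition rescues growth on 5-FOA so higher OD means more RAM inhibition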
An asterisk follows results filed as active; x = no result given. Only some compounds are listed: those with a hit (about 3.8% of all), similar ones and a draw of the others.

SMILES | NPY-Y1 antag | INS promoter inh | NPY-Y2 antag | NPY-Y1 PAM-ag | NPY-Y2 PAM-ag | RAM inhibit
CC1=CC2CC1C1C(=O)N(c3ccc(S(=O)(=O)Nc4nc(C)cc(C)n4)cc3)C(=O)C21 (centres undefined) | 1 | 44 | 8 | -23 | -2 | 9.8*
Cc1ccc2cc(/C=N/NC(=O)c3ccccc3[N+](=O)[O-])c(Cl)nc2c1 | -2 | 53 | x | -5 | 4 | 4
COc1ccc(C2C=C(c3ccc(C)cc3)Nc3ncnn32)cc1 (centres undefined) | 4 | 43 | 6 | -11 | -15 | -2
O=C(/C=C/c1cccc(Cl)c1)Nc1ncccn1 | 0 | x | 1 | 6 | 6 | -2
O=C(COc1ncnc2ccccc12)NCCc1ccc(F)cc1 | -5 | 0 | x | -3 | 3 | 1
COc1ccc(OC)c(NC(=O)C2CCCCC2)c1 | 1 | 4 | 0 | 1 | -11 | 0
COCCN=c1scc(-c2ccco2)n1/N=C/c1ccc(O)c(O)c1O | 4 | x | x | 26 | 22 | 3
CCC(CC)c1nn2c(N)c(/C=C3\C(C)=Nc4ccccc43)c(=O)nc2s1 | x | x | x | 88* | 51* | x
CC(C)OCCCNC(=O)CCC(=O)NNc1nc2ccccc2c2nc(-c3ccccc3)nn12 | -1 | -13 | 0 | 17 | 19 | 0
CCCCCCCCC(=O)NNC(=O)c1c(O)c2ccccc2n(CCC)c1=O | 6 | 0 | x | 12 | 4 | 8.8*
COc1ccc(C(C)C)cc1S(=O)(=O)N1CCN(c2ccccc2)CC1 | 1 | x | x | -4 | -1 | 11*
O=C(CSc1ccc([N+](=O)[O-])cc1)Nc1cccc(S(=O)(=O)Nc2ccccc2F)c1 | -5 | -18 | x | 17 | 8 | 9.2*
O=C(O)C1CC=CCC1C(=O)Nc1cccc([N+](=O)[O-])c1 (centres undefined) | -1 | x | x | 8 | 5 | 9.6*
COc1ccc(CCNc2ccc(S(=O)(=O)N3CCCC3)cc2[N+](=O)[O-])cc1 | 14 | 10 | 6 | 4 | -8 | 11*
COCCOC(=O)/C(C#N)=C/c1cn(Cc2ccccc2)nc1-c1cccnc1 | -1 | x | x | -7 | 8 | -1
N=C1C(c2ccccc2)=C(O)CN1c1cccc(S(=O)(=O)N2CCCCC2)c1 | x | x | x | -1 | -12 | x
COC(=O)/C(=N/Nc1ccc(C)cc1)N1CCCc2ccccc21 | 29* | x | 19* | 1 | -6 | 1
C=CCOc1ccnc(-c2ccccc2)n1 | x | x | x | -4 | -9 | x
COc1ccc(CCNC(=O)C/C(C)=N/NC(=O)C(c2ccccc2)c2ccccc2)cc1OC | x | x | x | 12 | -6 | x
COc1ccc2[nH]c3c(NCCN4CCCCC4)ncnc3c2c1 | 2 | 81* | -1 | -12 | 5 | 0
CC1Cc2ccccc2N1C(=S)NC(=O)c1cccc(Br)c1 (centres undefined) | 1 | x | 3 | -1 | -5 | 0
CCn1cc(Cl)c(C(=O)N2N=C3/C(=C/c4cccs4)CCCC3C2c2cccs2)n1 (centres undefined) | 0 | -62 | 3 | -4 | -7 | 10*
CC1CCN(C(=O)C(C)Sc2nc(-c3ccccc3)cc(C(F)(F)F)n2)CC1 (centres undefined) | 18 | -7 | 17 | -6 | 0 | 8.8*
Fc1ccc(COc2ccc(/C=N/n3cnnc3)cc2)cc1 | 4 | x | 1 | 16 | -16 | 0
C#CCNC(=O)C1=C[C@H](C(C)(C)C)C[C@H](OCc2ccc(CO)cc2)O1 | 1 | x | x | 19 | -11 | 2
SMILES | NPY-Y1 antag | INS promoter inh | NPY-Y2 antag | NPY-Y1 PAM-ag | NPY-Y2 PAM-ag | RAM inhibit
Cc1nc2ccc(NC(=O)N3CCSCC3)cc2nc1C | 0 | 77* | 3 | -14 | -25 | 0
CCCCCCn1ccc(=N)cc1 | 2 | 18 | 1 | -1 | -2 | 2
CNC(=O)C1CC(=O)N(CCc2ccccc2)C(=Nc2ccc(OC)cc2)S1 (centres undefined) | 2 | x | x | -1 | 2 | 4
CC(=O)Nc1nc(SCCCc2ccccc2)n[nH]1 | 0 | 62 | 9 | 9 | 13 | 0
C[N+]1(CCC(=O)c2ccccc2)CCCCC1 | -4 | 64* | 2 | 8 | -1 | 0
c1ccc(-c2nc(-c3nccc4ccccc34)oc2-c2ccccc2)cc1 | x | x | x | -10 | -10 | x
Nc1nc(=S)c2ncn(C3OC(CO)C(O)C3O)c2[nH]1 (centres undefined) | x | x | x | -7 | 10 | x
Cc1ccc(NC2=C/C(=N\S(=O)(=O)c3cccs3)c3ccccc3C2=O)c(C)c1 | -15 | 22 | -9 | 48* | 62* | 4
Cc1nn(C(C)(C)C)c(OC(=O)c2ccc3c(c2)OCO3)c1Sc1ccccc1 | 48* | -36 | 29* | -33 | -26 | 7
CCOC(=O)c1ccc(NC(=O)CC2S/C(=N/N=C/c3c[nH]c4ccccc34)NC2=O)cc1 (centres undefined) | -16 | 25 | -3 | 49* | 33* | 5
O=C(CCn1c(=O)c2sccc2n(CC(=O)OCc2ccccc2)c1=O)NCc1ccccc1 | 11 | 0 | 1 | -7 | 2 | 11*
COc1ccc(C2CC(c3ccc(OC)cc3)n3nc(NS(C)(=O)=O)nc3N2)cc1 (centres undefined) | x | x | x | -11 | -10 | x
COc1ccc(-c2cc3cc(OC)c(OC)cc3c(C)n2)cc1 | x | x | x | -3 | -6 | x
O/N=C/c1cc(Br)ccc1OCc1ccccc1F | 8 | -93 | 11 | 3 | -7 | x
Cc1cccnc1NC1CCCCC1 | -1 | 79* | x | 3 | 3 | 1
CCN(CC)c1ccc(/C=N/NC(=O)C(O)(c2ccccc2)c2ccccc2)o1 | 2 | -116 | 3 | 9 | 1 | 0
Cc1cc(C(=O)CSc2nc3ccccc3o2)c(C)n1CC1CCCO1 (centres undefined) | 5 | -43 | 3 | -8 | -7 | 5
NC(=O)NC(=O)COC(=O)c1ccc(Cl)c(S(=O)(=O)N(Cc2ccccc2)c2ccc(Cl)cc2)c1 | 9 | 23 | 1 | 16 | -2 | 10*
O=S(=O)(c1ccc(F)c2ccccc12)N1CCCCC1 | 5 | -6 | 13 | -30 | -21 | 8.9*
Cc1cc(OCC(O)CNC(C)(C)C)ccc1Cl (centres undefined) | -14 | -11 | x | 110* | 102* | 5
Cc1oc(C)c2c(=O)ccc3c(c12)OC(N)=C(C#N)C3c1ccccc1Cl (centres undefined) | -13 | x | 11 | 19 | 19 | 8.8*
COc1ccccc1/C=C/C(=C1/C(=O)N(c2ccccc2)N=C1C)c1ccc(C)cc1 | 4 | 71* | 0 | 10 | -4 | 7

Bioassay records as filed in PubChem BioAssay.
